Source: PubChem BioAssay
An excerpt weighted towards active compounds, which were near 1.8% of everything screened.
M5 ag: human M5 muscarinic receptor agonists, primary screen, CHO-K1 cells, Fluo-8 calcium fluorescence; activation, % at 3 µM; CHO-K1 hM5 cells; 0% DMSO wells, 100% maximal acetylcholine response; Muscarinic acetylcholine receptor M5 (Homo sapiens), P08912; hit rate 0.19% among 360,000;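 active means activation above the run's mean over test compounds plus 3 SD, cut at about 23% in these data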;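 further: signal is peak over basal fluorescence ratio across the kinetic read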
M4 ag: human M4 muscarinic receptor agonists, primary screen, CHO-K1 cells, Fluo-8 calcium fluorescence; Muscarinic acetylcholine receptor M4 (Homo sapiens), P08173; CHO-K1 hM4/Gqi5; vehicle 0%, full acetylcholine response 100%; activation, % at 3 µM; hit rate 0.14% among 360,000;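 active means activation above the run mean over all test wells plus 3 SD, cut at about 32% in these data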;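 further: peak over basal fluorescence ratio per well then scaled between controls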
Target sequence (P08173 whole entry, looked up): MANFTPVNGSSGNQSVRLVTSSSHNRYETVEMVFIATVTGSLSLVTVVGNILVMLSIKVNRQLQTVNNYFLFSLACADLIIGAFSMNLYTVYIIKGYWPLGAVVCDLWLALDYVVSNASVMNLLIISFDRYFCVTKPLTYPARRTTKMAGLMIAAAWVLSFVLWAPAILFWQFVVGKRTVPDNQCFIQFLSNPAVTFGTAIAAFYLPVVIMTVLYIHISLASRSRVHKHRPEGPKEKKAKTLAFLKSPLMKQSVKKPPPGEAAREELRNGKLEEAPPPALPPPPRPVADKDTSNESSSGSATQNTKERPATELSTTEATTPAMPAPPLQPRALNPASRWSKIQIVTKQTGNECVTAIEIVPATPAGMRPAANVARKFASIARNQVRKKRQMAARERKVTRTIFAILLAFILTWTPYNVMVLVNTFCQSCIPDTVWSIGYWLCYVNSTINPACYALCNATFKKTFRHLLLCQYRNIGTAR
CHRM4 antagonist: human M4 muscarinic receptor antagonists, primary screen, CHO cells, Fluo-8 calcium fluorescence; AID 624125, 2012; CHO-hM4 cells, ACh EC80; hit rate 0.73% among 360,000; inhibition, % at 3 µM; Muscarinic acetylcholine receptor M4 (Homo sapiens), P08173;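 active means inhibition above its plate's cutoff, the mean inhibition of sample wells plus 3 SD, cut at about 27% in these data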
CHRM4 PAM: human M4 muscarinic receptor positive allosteric modulators, primary screen, CHO-K1 cells, Fluo-8 calcium fluorescence; Muscarinic acetylcholine receptor M4 (Homo sapiens), P08173; CHO-K1 hM4/Gqi5, ACh EC20; 0% = ACh EC20, 100% = maximal ACh; activation, % at 3 µM; hit rate 0.4% among 360,000;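 active means activation above its plate's cutoff, the mean activation of sample wells plus 3 SD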
CHRM5 PAM: human M5 muscarinic receptor positive allosteric modulators, primary screen, CHO-K1 cells, Fluo-8 calcium fluorescence. CHO-K1 hM5, ACh EC20 PAM; 0% = ACh EC20, 100% = ACh EC100. activation, % at 3 µM. Muscarinic acetylcholine receptor M5 (Homo sapiens), P08912. hit rate 0.3% among 360,000;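 active means activation above the run cutoff, the mean activation of all test compounds plus 3 SD, cut at about 18% in these data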
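system = human M5 receptor in CHO-K1 cells | reagent = EC20 acetylcholine as agonist stimulus | compound dosing = single-point, 3 µM nominal | incubation = Fluo-8 loading 80 min at 37 °C plus 30 min room temperature | detection = Fluo-8 calcium dye fluorescence, kinetic read | benchmarks = low control EC20 acetylcholine (0%), high control EC100 acetylcholine (100%)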
CHRM5 antagonist: human M5 muscarinic receptor antagonists, primary screen, CHO cells, Fluo-8 calcium fluorescence; CHO-hM5 cells, ACh EC80; hit rate 0.59% among 360,000; inhibition, % at 3 µM; AID 624040, 2012; Muscarinic acetylcholine receptor M5 (Homo sapiens), P08912;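 active means inhibition above a per-plate cutoff, the mean of that plate's test compounds plus 3 SD, cut at about 27% in these data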
Each line names hits and unclear results; the compound was inactive in the other large screens.

O=C1NC(=Nc2ccccc2)S/C1=C\c1cccnc1	none
CN(C)CCC(=O)N1c2ccccc2Sc2ccc(C(F)(F)F)cc21	CHRM4 antagonist 98.8, CHRM5 antagonist 100.2
COc1cccc(N2CC(C(=O)Nc3nnc(SCCC4OCCO4)s3)CC2=O)c1 (stereo unspecified)	CHRM5 antagonist 31
CC(Oc1ccc(F)cc1F)C(=O)NNC(=S)NCC1CCCO1 (stereo unspecified)	none
CC#C[C@@H](CC)c1ccc2ccn(C)c2c1	CHRM5 antagonist 27.1
Cc1ccc(-n2c(-c3ccco3)n[nH]c2=S)cc1	none
S=c1[nH]nc(-c2ccncc2)n1/N=C/C(Cl)=C\c1ccccc1	M5 ag 38, CHRM4 PAM 26
O=C(Cc1cccc2ccccc12)Nc1ccc(N2CCOCC2)cc1	none
Cc1cc(C(=O)Nc2ccc(S(=O)(=O)Nc3onc(C)c3C)cc2)c(C)o1	none
N#CC1=C(SCC(=O)NC23CC4CC(CC(C4)C2)C3)NC(=O)C(C#N)C12CCCCC2 (stereo unspecified)	CHRM5 antagonist 29
CCN(CC(=O)Nc1c(F)cccc1F)C(=O)CCCNC(=O)c1ccc(Cl)cc1	none
O=C(Nc1c2c(nn1-c1ccc(F)cc1)CS(=O)(=O)C2)c1ccc(Br)o1	none
O=C1NC[C@H](CCCCN2C[C@H](Cc3ccccc3)N(CCC3CCCCC3)C(=O)C2=O)N(CC2CCCCC2)C1=O	none
CCN(CCCc1ccccc1)CCCc1ccccc1	CHRM4 antagonist 89, CHRM5 antagonist 35
CCOCCCNC(=O)Cn1ncc2c(=O)oc3ccccc3c21	CHRM4 antagonist 39
O=C(Nc1ccc(Cl)cc1)Nc1csc([N+](=O)[O-])c1	CHRM5 antagonist 37.4
CC(C)CCC1CC(CSC(=N)N)OC1=O (stereo unspecified)	CHRM5 PAM 21
COc1ccc(-c2c(-c3ccccc3OC)oc3ccccc23)cc1F	none
CC(C)[C@H](NC(=O)c1nn(Cc2ccccc2)c(=O)c2ccccc12)C(=O)O	none
O=c1[nH]c(C2CCN(S(=O)(=O)c3ccc(S(=O)(=O)NC4CC4)cc3)CC2)nc2c1nnn2Cc1ccc(F)cc1	none
CN(C)c1ccc(/C=C/c2ccc3ccccc3[n+]2C)cc1	none
CC(C)[C@@H]1CC[C@@H](C)C[C@H]1OC(=O)C[n+]1cc(-c2ccc(Cl)cc2)n2c1CCCCC2	CHRM4 antagonist 42, CHRM5 antagonist 77
COc1cc(/C=N\NC(=O)CC(=O)NCCc2ccccc2)ccc1O	none
COC(=O)c1cc(Sc2cccc(Cl)c2Cl)ccn1	CHRM5 PAM 21
c1ccc(Nc2ncnc3sc4c(c23)CCC4)cc1	none
O=C(C1CN(C(=O)c2cc3ccccc3o2)c2ccccc2O1)N1CCCCC1 (stereo unspecified)	none
COc1ccc(-c2nc(N3CCCCCC3)sc2C(=O)c2ccccc2)cc1	CHRM4 antagonist 33
CC(=O)N(C1=C(Cl)C(=O)c2ccccc2C1=O)C1CCCCC1	CHRM4 antagonist 44.5
Cc1n[nH]c(=O)nc1NC(C)c1ccccc1 (stereo unspecified)	CHRM4 antagonist 27.5
CCOC(=O)N1CCC(NCCNC(=O)c2ccc(F)c(F)c2)CC1	none
Cc1c(NS(=O)(=O)c2cccc(C(=O)N3CCC(C(N)=O)CC3)c2)c(=O)n(-c2ccccc2)n1C	CHRM4 PAM 32
CCOc1cc(/C=C2\CCCc3c2nc2ccccc2c3C(=O)O)ccc1OC	M4 ag 44
